Data as given in ChEMBL document CHEMBL2046280, “Discovery of the novel potent and selective FLT3 inhibitor 1-{5-[7-(3- morpholinopropoxy)quinazolin-4-ylthio]-[1,3,4]thiadiazol-2-yl}-3-p-tolylurea and its anti-acute myeloid leukemia (AML) activities in vitro and in vivo” (J Med Chem, 2012).

Key:
[1] = test system: HCT-116; experiment: Cytotoxicity against FLT3-independent human HCT116 cells after 72 hrs by MTT assay; type: functional, cell-based; conditions: HCT-116, 72 h
In short: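 Adherent lines at 2−5 × 10³ cells/well were allowed to settle 24 h, then the medium was replaced with serial inhibitor dilutions for 72 h. MTT was added for 2−4 h, followed by dissolution in 100% DMSO. OD read at 570 nm. Viability relative to 0.1% DMSO controls; triplicate. Grown in RPMI 1640 or DMEM with 10% FBS, 5% CO₂, 37 °C.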

[2] = molecular target: Insulin-like growth factor 1 receptor (Homo sapiens, UniProt P08069); experiment: Inhibition of human IGF-1R
[3] = molecular target: Tyrosine-protein kinase JAK3 (Homo sapiens, UniProt P52333); experiment: Inhibition of human JAK3
Chain of Tyrosine-protein kinase JAK3 (P52333 whole entry): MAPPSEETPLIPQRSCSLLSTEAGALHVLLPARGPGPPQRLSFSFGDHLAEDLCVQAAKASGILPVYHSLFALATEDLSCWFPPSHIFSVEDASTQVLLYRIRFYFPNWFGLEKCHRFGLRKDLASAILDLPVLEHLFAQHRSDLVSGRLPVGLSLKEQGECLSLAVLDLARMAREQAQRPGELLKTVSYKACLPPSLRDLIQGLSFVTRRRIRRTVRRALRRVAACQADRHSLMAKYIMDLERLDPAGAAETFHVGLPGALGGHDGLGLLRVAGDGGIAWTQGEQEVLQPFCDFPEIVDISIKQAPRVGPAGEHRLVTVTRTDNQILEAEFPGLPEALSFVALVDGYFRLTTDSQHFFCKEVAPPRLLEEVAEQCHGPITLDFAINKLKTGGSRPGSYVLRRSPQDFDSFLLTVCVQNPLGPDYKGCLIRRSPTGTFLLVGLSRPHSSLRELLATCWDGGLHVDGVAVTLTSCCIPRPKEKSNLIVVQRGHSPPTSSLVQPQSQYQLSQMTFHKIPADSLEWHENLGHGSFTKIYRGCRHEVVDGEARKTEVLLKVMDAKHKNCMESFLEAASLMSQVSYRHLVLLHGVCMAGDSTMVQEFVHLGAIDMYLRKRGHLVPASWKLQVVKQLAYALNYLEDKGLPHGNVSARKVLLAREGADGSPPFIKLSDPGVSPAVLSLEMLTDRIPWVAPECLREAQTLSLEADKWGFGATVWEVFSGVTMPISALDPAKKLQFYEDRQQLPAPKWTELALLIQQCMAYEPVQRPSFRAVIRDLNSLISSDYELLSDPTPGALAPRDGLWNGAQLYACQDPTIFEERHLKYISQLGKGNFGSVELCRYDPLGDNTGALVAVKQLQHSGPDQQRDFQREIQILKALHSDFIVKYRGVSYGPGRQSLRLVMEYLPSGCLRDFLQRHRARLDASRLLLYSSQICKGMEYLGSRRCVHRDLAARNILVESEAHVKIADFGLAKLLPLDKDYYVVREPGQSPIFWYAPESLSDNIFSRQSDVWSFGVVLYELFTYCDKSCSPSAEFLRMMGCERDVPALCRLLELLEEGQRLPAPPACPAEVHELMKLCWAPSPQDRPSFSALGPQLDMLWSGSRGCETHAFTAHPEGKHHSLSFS

Chain of Insulin-like growth factor 1 receptor (P08069 31-736 limits assumed): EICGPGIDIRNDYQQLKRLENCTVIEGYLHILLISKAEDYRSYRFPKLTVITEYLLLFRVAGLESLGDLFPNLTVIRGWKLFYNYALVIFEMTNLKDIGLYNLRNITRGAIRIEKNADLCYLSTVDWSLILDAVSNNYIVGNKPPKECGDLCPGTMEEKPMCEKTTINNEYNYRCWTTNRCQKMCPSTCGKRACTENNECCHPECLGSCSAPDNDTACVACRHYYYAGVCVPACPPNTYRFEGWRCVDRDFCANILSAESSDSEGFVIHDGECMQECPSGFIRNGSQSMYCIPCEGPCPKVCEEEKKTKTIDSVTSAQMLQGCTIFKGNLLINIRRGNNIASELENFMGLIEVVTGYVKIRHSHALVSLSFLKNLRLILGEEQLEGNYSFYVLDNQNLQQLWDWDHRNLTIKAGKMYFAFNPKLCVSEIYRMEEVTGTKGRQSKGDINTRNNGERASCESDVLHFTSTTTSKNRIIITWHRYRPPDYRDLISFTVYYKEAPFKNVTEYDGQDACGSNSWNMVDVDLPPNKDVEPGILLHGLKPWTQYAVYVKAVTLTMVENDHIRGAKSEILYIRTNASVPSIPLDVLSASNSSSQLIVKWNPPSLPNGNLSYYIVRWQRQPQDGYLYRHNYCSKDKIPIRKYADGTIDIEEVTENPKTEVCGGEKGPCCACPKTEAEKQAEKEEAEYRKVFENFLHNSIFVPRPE
Chain of Insulin-like growth factor 1 receptor (P08069 741-1367 limits assumed): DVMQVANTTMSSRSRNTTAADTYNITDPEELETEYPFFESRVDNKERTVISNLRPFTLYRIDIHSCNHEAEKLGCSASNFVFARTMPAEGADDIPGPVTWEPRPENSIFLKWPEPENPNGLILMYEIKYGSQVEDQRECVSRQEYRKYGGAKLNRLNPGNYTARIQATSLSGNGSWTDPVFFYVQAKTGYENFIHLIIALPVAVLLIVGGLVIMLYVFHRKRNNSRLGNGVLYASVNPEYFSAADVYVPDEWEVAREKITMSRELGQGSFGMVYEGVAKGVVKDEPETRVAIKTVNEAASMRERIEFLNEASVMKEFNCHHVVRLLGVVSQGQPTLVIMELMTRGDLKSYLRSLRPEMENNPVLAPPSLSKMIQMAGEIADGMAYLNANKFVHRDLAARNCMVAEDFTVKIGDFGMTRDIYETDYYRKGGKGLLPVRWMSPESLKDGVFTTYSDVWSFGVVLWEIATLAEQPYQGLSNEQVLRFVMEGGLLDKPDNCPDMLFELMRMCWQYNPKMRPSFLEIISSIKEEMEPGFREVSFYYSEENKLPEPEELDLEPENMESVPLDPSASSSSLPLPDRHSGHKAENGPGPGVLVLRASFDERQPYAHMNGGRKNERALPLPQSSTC

IC50 [2]: > 10 µM | IC50 [3]: > 10 µM
Structure (SMILES): Cc1ccc(NC(=O)Nc2nnc(Sc3ncnc4cc(OCCCN5CCOCC5)ccc34)s2)cc1
IC50 [1]: > 10 µM
